One may read the ED50 as the midpoint of the dose-response relation. Low readings indicate an effect at a small dose, high ones a need for a large dose.

Molecules are shown by their SMILES. The source made the active and inactive calls. The rule behind the calls is not given here.

This passage reports Activity and ED50 results from ChEMBL document CHEMBL1139056, “3D-QSAR design of novel antiepileptic sulfamides” (2007).

Experiment [1] deals with Mus musculus. As to the kind of experiment: Anticonvulsant activity in ip dosed Albino mouse by PIC test. The experiment is classed as functional, organism-based. The method in brief: (§1)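 Mice of matched age and weight, 12-h light/dark cycle, food and water ad libitum. Dosing ip in 30% PEG 400 and 10% water at 0.01 ml/g body weight. PIC and PTZ seizure tests run by NIH antiepileptic drug development program standard procedures.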

For experiment [2], the system named is Mus musculus. As to the kind of experiment: Anticonvulsant activity in ip dosed Albino mouse by PTZ test. Format: functional, organism-based. The method in brief: as §1
Experiment [3] has as its system Mus musculus. As to the kind of experiment: Anticonvulsant activity in ip dosed Albino mouse by MES test. The experiment is classed as functional. The method in brief: (§2)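 Albino mice of matched age and weight, 12-h light/dark cycle, free food and water. Compound given ip in 30% PEG 400 and 10% water, 0.01 ml/g body weight. MES test by NIH antiepileptic drug development program standard procedures. ED50 from groups of six mice at several doses at time of peak effect; Litchfield–Wilcoxon with 95% confidence intervals.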

The test system of experiment [4] is Mus musculus. As to the kind of experiment: Anticonvulsant activity in ip dosed Albino mouse assessed as time of peak effect by MES test. Format: functional. The method, boiled down: as §2

In the case of `O=S(=O)(N1CCOCC1)N1CCOCC1`, the outcome with Mus musculus [1], with Mus musculus [2] and with Mus musculus [3] was inactive.

Regarding `O=S(=O)(NC1CC1)NC1CC1`, the outcome with Mus musculus [1], in the experiment on Mus musculus [2] and in the experiment with Mus musculus [3] was inactive.

With `O=S(=O)(NCc1ccccc1)NCc1ccccc1` [BENZYL(BENZYLSULFAMOYL)AMINE], the result in the experiment with Mus musculus [1] and with Mus musculus [2] was inactive. Besides, the Activity in the experiment on Mus musculus [4] was 2 h. In addition, the ED50 with Mus musculus [3] is 238 µmol/kg.

Consider `CCCCNS(=O)(=O)NCCCC` [BUTYL(BUTYLSULFAMOYL)AMINE], for which the result in the experiment with Mus musculus [1] and with Mus musculus [2] was inactive. Further, in the experiment on Mus musculus [4], the Activity was 2 h. The ED50 in the experiment on Mus musculus [3] is 295 µmol/kg.

For `O=S(=O)(NC1CCCCC1)NC1CCCCC1`, the Activity in the experiment with Mus musculus [4] turned out to be 0.5 h. In addition, the result with Mus musculus [2] was inactive. Moreover, in the experiment with Mus musculus [3], the ED50 worked out at 151 µmol/kg.
